Measurements taken from ChEMBL document CHEMBL1132966, “Conformationally constrained analogues of diacylglycerol (DAG). 16. How much structural complexity is necessary for recognition and high binding affinity to protein kinase C?” (J Med Chem, 2000).
pEC50, pKi: −log10 of the molar value.

Legend:
[1] = biological target: T1, Protein kinase C alpha type (Homo sapiens, UniProt P17252); assay: Binding Affinity against protein kinase C alpha
[2] = biological target: T1, Protein kinase C alpha type
C3H 10T1/2 = assay: Tested for inhibition of EGF(epidermal growth factor) to C3H10T1/2 cells.; assay type: functional; details: Mus musculus, read-out: ED50 (the source's name)
Summary of the method: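 C3H10T1/2 cells were plated at 2.5×10^5/well in MEM with 10% FBS and grown 2 days at 37 °C, 5% CO2. Cells were pretreated 60 min at 37 °C with ligand in MEM/BSA/25 mM BES pH 7.2 (DMSO <0.1% final). Cells were lysed in NaOH and bound counts measured. Background was taken with 1 μg/well unlabeled EGF. Six concentrations were run in triplicate, and ID50 is the mean of three experiments.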

COLO 205 = assay: Tested for growth inhibition against COLO 205 cells.; assay type: functional; details: Homo sapiens
Summary of the method: (§1)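 GI50 is interpolated from the NCI cell-panel screen. It is the concentration (M) at which percentage growth is inhibited by 50% in the named line.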

K562 = assay: Tested for growth inhibition against Leukemia K-562 cells.; assay type: functional; details: Homo sapiens; summary of the method: as §1
Homo sapiens = organism: Homo sapiens; assay: Tested for growth inhibition against Breast Hs 578.T.; assay type: functional; summary of the method: as §1
[3] = test system: Panel NCI-60 (60 carcinoma cell lines); assay: Tested for growth inhibition against MG-MID(full panel of cells); assay type: functional; details: Homo sapiens
Summary of the method: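 MG-MID is the calculated mean of the GI50 concentrations (M) across the entire NCI cell panel. Each GI50 is the interpolated concentration (M) giving 50% growth inhibition.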

Compound: CCC/C=C1\CC(CO)(COC(=O)CC(C(C)C)C(C)C)OC1=O (centres undefined)
- pKi [1]: 7.55

Compound: CC(=O)OCC1(CO)C/C(=C\C=C(C(C)C)C(C)C)C(=O)O1 (centres undefined)
- pKi [1]: 6.39

Compound: CCCC(=O)OCC1(CO)C/C(=C\C=C(C(C)C)C(C)C)C(=O)O1 (centres undefined)
- pKi [1]: 7.29

Compound: CCCCCCOC(=O)/C=C/[C@]1(CO)C/C(=C\CC(C(C)C)C(C)C)C(=O)O1
- pKi [1]: 7.53

Compound: CCCCCCCC/C=C\CCCCCCC/C=C1/C[C@](/C=C/C(=O)OC)(CO)OC1=O
- pKi [1]: 7.96
- ED50 [2]: 1.07 µM
- pEC50 (C3H 10T1/2): 6.48

Compound: CC(C)C(C/C=C1\CC(CO)(COC(=O)CC(C(C)C)C(C)C)OC1=O)C(C)C (centres undefined)
- ED50 [2]: 0.68 µM
- pEC50 (C3H 10T1/2): 6.85
- GI50 (COLO 205): 1600 nM
- GI50 (K562): 1500 nM
- GI50 (Homo sapiens): 12000 nM

Compound: CCCCCCCC(=O)OC[C@]1(CO)C/C(=C\CC(C(C)C)C(C)C)C(=O)O1
- pKi [1]: 8.23

Compound: CC(=O)O[C@@]12C[C@@H](C)[C@@]3(O)[C@@H](C=C(CO)C[C@]4(O)C(=O)C(C)=C[C@@H]34)[C@@H]1C2(C)C [PROSTRATIN]
- GI50 [3]: 7 µM
- GI50 (COLO 205): 1900 nM
- GI50 (Homo sapiens): 790 nM

Compound: CC(=O)OCC1(CO)C/C(=C/CC(C(C)C)C(C)C)C(=O)O1 (centres undefined)
- pKi [1]: 6.91

Compound: CCCC(=O)OCC1(CO)C/C(=C\CC(C(C)C)C(C)C)C(=O)O1 (centres undefined)
- pKi [1]: 7.27

Compound: CCCC(=O)OCC1(CO)C/C(=C/CC(C(C)C)C(C)C)C(=O)O1 (centres undefined)
- pKi [1]: 7.72
- ED50 [2]: 1.95 µM
- pEC50 (C3H 10T1/2): 6.09

Compound: CCCCCCCCCC(=O)OCC1(CO)C/C(=C/CC(C(C)C)C(C)C)C(=O)O1 (centres undefined)
- pKi [1]: 8.64
- GI50 [3]: 44 µM
- ED50 [2]: 0.66 µM
- pEC50 (C3H 10T1/2): 5.93
- GI50 (COLO 205): 18000 nM
- GI50 (K562): 9200 nM
- GI50 (Homo sapiens): 27000 nM

Compound: CCCC(=O)OCC1(CO)C/C(=C/C=C(C(C)C)C(C)C)C(=O)O1 (centres undefined)
- pKi [1]: 7.17

Compound: CCCCCC(=O)OCC1(CO)C/C(=C\CC(C(C)C)C(C)C)C(=O)O1 (centres undefined)
- pKi [1]: 7.96

Compound: CCCCCCCCC/C=C1/CC(CO)(COC(=O)CC(C(C)C)C(C)C)OC1=O (centres undefined)
- pKi [1]: 7.89
- GI50 [3]: 4.7 µM
- ED50 [2]: 0.43 µM
- pEC50 (C3H 10T1/2): 6.43
- GI50 (COLO 205): 71 nM
- GI50 (K562): 140 nM
- GI50 (Homo sapiens): 58 nM

Compound: CC(=O)OCC1(CO)C/C(=C/C=C(C(C)C)C(C)C)C(=O)O1 (centres undefined)
- pKi [1]: 6.41

Compound: CC(=O)OCC1(CO)C/C(=C\CC(C(C)C)C(C)C)C(=O)O1 (centres undefined)
- pKi [1]: 6.44

Compound: CCCCC/C=C1/CC(CO)(COC(=O)CC(C(C)C)C(C)C)OC1=O (centres undefined)
- pKi [1]: 8.14
- ED50 [2]: 0.34 µM
- pEC50 (C3H 10T1/2): 6.89

Compound: CC(C)C(C/C=C1/CC(CO)(COC(=O)CC(C(C)C)C(C)C)OC1=O)C(C)C (centres undefined)
- GI50 [3]: 3.2 µM
- ED50 [2]: 0.55 µM
- pEC50 (C3H 10T1/2): 6.77
- GI50 (COLO 205): 25 nM
- GI50 (K562): 21 nM
- GI50 (Homo sapiens): 26 nM

Compound: CCC/C=C1/CC(CO)(COC(=O)CC(C(C)C)C(C)C)OC1=O (centres undefined)
- pKi [1]: 7.62

Compound: CCCCCCCCC/C=C1\CC(CO)(COC(=O)CC(C(C)C)C(C)C)OC1=O (centres undefined)
- pKi [1]: 8.02

Compound: CCCCC/C=C1\CC(CO)(COC(=O)CC(C(C)C)C(C)C)OC1=O (centres undefined)
- pKi [1]: 8.26

Compound: C/C=C1/CC(CO)(COC(=O)CC(C(C)C)C(C)C)OC1=O (centres undefined)
- pKi [1]: 6.79

Compound: CCCC(=O)O[C@@H]1[C@@H](C)[C@@]2(O)[C@@H](C=C(CO)C[C@]3(O)C(=O)C(C)=C[C@@H]23)[C@@H]2C(C)(C)[C@]12OC(=O)CCC
- pEC50 (C3H 10T1/2): 7.70

Compound: CCCCCC(=O)OCC1(CO)C/C(=C/CC(C(C)C)C(C)C)C(=O)O1 (centres undefined)
- pKi [1]: 8.23
- ED50 [2]: 2.33 µM
- pEC50 (C3H 10T1/2): 5.65

Compound: CCCCCC(=O)OCC1(CO)C/C(=C\C=C(C(C)C)C(C)C)C(=O)O1 (centres undefined)
- pKi [1]: 8.08

Compound: C/C=C1\CC(CO)(COC(=O)CC(C(C)C)C(C)C)OC1=O (centres undefined)
- pKi [1]: 6.86

Compound: CCCCCCOC(=O)/C=C/[C@]1(CO)C/C(=C/CC(C(C)C)C(C)C)C(=O)O1
- pKi [1]: 8.46
- ED50 [2]: 0.95 µM
- pEC50 (C3H 10T1/2): 6.85

Compound: CCCCCCCCCC(=O)OCC1(CO)C/C(=C\CC(C(C)C)C(C)C)C(=O)O1 (centres undefined)
- pKi [1]: 8.18

Compound: CCCCCC(=O)OCC1(CO)C/C(=C/C=C(C(C)C)C(C)C)C(=O)O1 (centres undefined)
- pKi [1]: 7.92

Compound: CCCCCCCC(=O)OC[C@]1(CO)C/C(=C/CC(C(C)C)C(C)C)C(=O)O1
- pKi [1]: 8.46
